Experimental data as given in ChEMBL document CHEMBL4371014, “Novel Allosteric Ligands of γ-Aminobutyric Acid Transporter 1 (GAT1) by MS Based Screening of Pseudostatic Hydrazone Libraries” (J Med Chem, 2018).

How the values were obtained:
[1] = target: T1, Sodium- and chloride-dependent GABA transporter 1 (Homo sapiens, UniProt P30531); experiment: Inhibition of NO711 binding to human GAT1 expressed in COS cell membranes preincubated for 25 mins by LC-ESI-MS/MS analysis
[2] = target: T1, Sodium- and chloride-dependent GABA transporter 1; experiment: Inhibition of NO711 binding to human GAT1 expressed in COS cell membranes by LC-ESI-MS/MS analysis
[3] = target: T2, Sodium- and chloride-dependent GABA transporter 1 (Mus musculus, UniProt P31648); experiment: Inhibition of NO711 binding to mouse GAT1 expressed in HEK293 cell membranes assessed as residual binding preincubated for 4 hrs followed by NO711 addition and measured after 40 mins by LC-ESI-MS/MS analysis
Summary of the method: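 Pseudostatic hydrazone libraries were generated with mouse GAT1 present. Each held eight aldehydes (1.0 µM each) plus hydrazine (200 µM), incubated 4 h. NO711 marker was added directly for a further 40 min. Bound marker was released and quantified by LC-ESI-MS/MS as % remaining specific binding, four replicates (means±SD).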

[4] = target: T3, GABA transporter 4 (Mus musculus, UniProt P31650); experiment: Inhibition of mouse GAT4 expressed in HEK293 cells assessed as reduction in [3H]GABA uptake preincubated for 25 mins followed by [3H]GABA addition and measured after 4 mins by liquid scintillation counting method; type: cell-based
T3 sequence (P31650 whole entry): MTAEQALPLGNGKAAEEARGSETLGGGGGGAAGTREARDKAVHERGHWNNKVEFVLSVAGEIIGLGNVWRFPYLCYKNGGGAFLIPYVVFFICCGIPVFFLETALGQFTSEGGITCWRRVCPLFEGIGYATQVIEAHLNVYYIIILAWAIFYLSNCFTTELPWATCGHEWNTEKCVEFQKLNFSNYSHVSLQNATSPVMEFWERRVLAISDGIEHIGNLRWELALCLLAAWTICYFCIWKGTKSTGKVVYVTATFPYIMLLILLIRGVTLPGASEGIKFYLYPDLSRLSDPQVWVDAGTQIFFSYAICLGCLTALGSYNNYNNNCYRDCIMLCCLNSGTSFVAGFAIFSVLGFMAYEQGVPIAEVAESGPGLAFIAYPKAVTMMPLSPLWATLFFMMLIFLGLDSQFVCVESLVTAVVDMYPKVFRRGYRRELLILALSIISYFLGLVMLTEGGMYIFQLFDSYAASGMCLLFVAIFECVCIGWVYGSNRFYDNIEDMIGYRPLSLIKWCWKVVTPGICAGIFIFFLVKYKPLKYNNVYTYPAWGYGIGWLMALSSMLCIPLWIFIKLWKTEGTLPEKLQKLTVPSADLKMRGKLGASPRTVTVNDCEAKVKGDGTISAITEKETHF

[5] = target: T2, Sodium- and chloride-dependent GABA transporter 1; experiment: Inhibition of mouse GAT1 expressed in HEK293 cells assessed as reduction in [3H]GABA uptake preincubated for 25 mins followed by [3H]GABA addition and measured after 4 mins by liquid scintillation counting method; type: cell-based

T1 sequence (P30531 whole entry): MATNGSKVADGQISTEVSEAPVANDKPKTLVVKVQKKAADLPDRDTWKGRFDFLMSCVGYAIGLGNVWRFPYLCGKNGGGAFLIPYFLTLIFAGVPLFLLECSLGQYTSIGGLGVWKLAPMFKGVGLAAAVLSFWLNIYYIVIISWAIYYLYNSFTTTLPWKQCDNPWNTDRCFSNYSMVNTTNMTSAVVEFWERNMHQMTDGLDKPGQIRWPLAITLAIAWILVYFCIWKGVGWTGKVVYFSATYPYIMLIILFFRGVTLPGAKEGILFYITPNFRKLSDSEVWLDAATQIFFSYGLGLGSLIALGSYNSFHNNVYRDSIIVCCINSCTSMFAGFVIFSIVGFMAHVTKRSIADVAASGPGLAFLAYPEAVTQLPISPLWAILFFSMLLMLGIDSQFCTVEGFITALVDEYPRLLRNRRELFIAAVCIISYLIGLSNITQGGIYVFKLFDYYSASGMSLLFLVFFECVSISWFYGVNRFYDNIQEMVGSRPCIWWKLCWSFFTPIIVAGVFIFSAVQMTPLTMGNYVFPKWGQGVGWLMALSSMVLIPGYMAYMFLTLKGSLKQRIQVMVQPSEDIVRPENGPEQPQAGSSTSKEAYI

O=C(O)[C@H]1CNC[C@@H](CCN/N=C/c2ccc(-c3ccc(C(F)(F)F)cc3Cl)o2)C1 (racemic)
IC50 [1]: 30.9 to 135 µM
IC50 [2]: 26.9 to 170 µM
Ki [3]: 0.617 µM
IC50 [4]: 41.7 µM
IC50 [5]: 44.7 µM

O=C(O)[C@H]1CNC[C@@H](CN/N=C/c2ccc(-c3cccc(C(F)(F)F)c3)o2)C1 (racemic)
Ki [3]: 0.708 µM

O=C(O)[C@H]1CNC[C@@H](CN/N=C/c2ccc(-c3ccc(Cl)cc3[N+](=O)[O-])o2)C1 (racemic)
Ki [3]: 1.48 µM

O=C(O)[C@H]1CNC[C@@H](CN/N=C/c2ccc(-c3ccccc3C(F)(F)F)o2)C1 (racemic)
Ki [3]: 2.29 µM

O=C(O)[C@H]1CNC[C@@H](CN/N=C/c2cccc(Oc3ccccc3)c2)C1 (racemic)
Ki [3]: 0.955 µM

O=C(O)[C@H]1CNC[C@@H](CN/N=C/c2ccc(-c3ccccc3Br)o2)C1 (racemic)
Ki [3]: 1.45 µM

O=C(O)[C@H]1CNC[C@@H](CN/N=C/c2cnc(-c3ccc4ccccc4c3)nc2)C1 (racemic)
Ki [3]: 0.933 µM

O=C(O)[C@H]1CNC[C@@H](CN/N=C/c2ccc(-c3cccc4ccccc34)o2)C1 (racemic)
IC50 [1]: 42.7 µM
IC50 [2]: 26.9 to 170 µM
Ki [3]: 0.214 µM
IC50 [4]: 75.9 µM
IC50 [5]: 22.9 µM

O=C(O)[C@H]1CNC[C@@H](CCN/N=C/c2ccc(-c3ccc(Cl)cc3Cl)o2)C1 (racemic)
IC50 [1]: 30.9 to 135 µM
IC50 [2]: 26.9 to 170 µM
Ki [3]: 0.479 µM
IC50 [4]: 15.1 µM
IC50 [5]: 35.5 µM

O=C(O)[C@H]1CNC[C@@H](CN/N=C/c2ccc(-c3cc(C(F)(F)F)cc(C(F)(F)F)c3)o2)C1 (racemic)
IC50 [1]: 135 µM
IC50 [2]: 26.9 to 170 µM
Ki [3]: 0.245 µM

O=C(O)[C@H]1CNC[C@@H](CN/N=C/c2ccc(-c3ccc(Cl)cc3Cl)o2)C1 (racemic)
Ki [3]: 0.646 µM

O=C(O)[C@H]1CNC[C@@H](CN/N=C/c2ccc(-c3ccc(F)c(C(F)(F)F)c3)o2)C1 (racemic)
Ki [3]: 1.26 µM

O=C(O)[C@H]1CNC[C@@H](CN/N=C/c2ccc(-c3ccc(C(F)(F)F)cc3Cl)o2)C1 (racemic)
IC50 [1]: 30.9 to 135 µM
IC50 [2]: 26.9 to 170 µM
Ki [3]: 0.447 µM
IC50 [5]: 41.7 µM

O=C(O)[C@H]1CNC[C@@H](CN/N=C/c2ccc(-c3cc(C(F)(F)F)ccc3Cl)o2)C1 (racemic)
IC50 [1]: 30.9 to 135 µM
IC50 [2]: 26.9 to 170 µM
Ki [3]: 0.468 µM
IC50 [5]: 81.3 µM

O=C(O)[C@H]1CNC[C@@H](CN/N=C/c2ccc(-c3cccc(Cl)c3)o2)C1 (racemic)
Ki [3]: 1.86 µM

O=C(O)[C@H]1CNC[C@@H](CN/N=C/c2ccc(-c3ccccc3Cl)o2)C1 (racemic)
Ki [3]: 1.23 µM

Cc1ccsc1C(=CCCN1CCC[C@@H](C(=O)O)C1)c1sccc1C [TIAGABINE]
Ki [3]: 0.0275 µM
